The values below come from ChEMBL document CHEMBL1137054, “Synthesis of 5'-substituted fluoro-neplanocin A analogues: importance of a hydrogen bonding donor at 5'-position for the inhibitory activity of S-adenosylhomocysteine hydrolase” (Bioorg Med Chem Lett, 2004).

Experiment [1] addresses Adenosylhomocysteinase (Homo sapiens, UniProt P23526). Description: Inhibitory activity against enzyme S-adenosyl-homocysteine hydrolase of human placenta.
The test system of experiment [2] is A549. Description: Concentration required for 50% inhibition of A549 cell line (human lung carcinoma cells). Format: functional, cell-based. Summed up: (§1)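 Cytotoxicity in cultured human cancer cells (Col2 colon carcinoma; A549 lung carcinoma). Cells were exposed to serial dilutions of compound, and the value is the concentration giving 50% survival.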
The subject of experiment [3] is Col2. Description: Concentration required for 50% inhibition of Col2 cell line (human colon carcinoma cells). Format: functional, cell-based. Summed up:
as §1

Usually IC50 stands for the concentration needed to halve the response being measured. Read a high IC50 as lower potency.

Chain of Adenosylhomocysteinase (P23526 whole entry): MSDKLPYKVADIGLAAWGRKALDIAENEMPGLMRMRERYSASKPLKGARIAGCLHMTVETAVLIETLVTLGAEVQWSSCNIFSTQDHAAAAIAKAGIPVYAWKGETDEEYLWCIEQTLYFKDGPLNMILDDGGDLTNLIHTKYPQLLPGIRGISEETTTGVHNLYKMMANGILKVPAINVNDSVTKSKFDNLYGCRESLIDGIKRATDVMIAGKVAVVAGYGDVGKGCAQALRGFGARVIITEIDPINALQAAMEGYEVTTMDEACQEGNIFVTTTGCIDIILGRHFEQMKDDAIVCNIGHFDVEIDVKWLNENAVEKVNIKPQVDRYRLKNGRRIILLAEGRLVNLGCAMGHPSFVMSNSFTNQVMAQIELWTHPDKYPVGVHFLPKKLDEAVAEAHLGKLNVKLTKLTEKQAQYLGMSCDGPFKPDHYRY

Consider `Nc1ncnc2c1ncn2[C@@H]1C(F)=C(CS)[C@@H](O)[C@H]1O`, for which the results for the 50% inhibitory concentration (IC50) in experiment [1], in experiment [2] and in experiment [3] were 97.3 µM, > 100 µM and > 100 µM, respectively.
For the compound `Nc1ncnc2c1ncn2[C@@H]1C(F)=C(CO)[C@@H](O)[C@H]1O` [FLUORO-NEPLANOCIN A], the concentration for half-maximal inhibition (IC50) in experiment [1] stood at 0.48 µM; in experiment [2], 4.6 µM; in experiment [3], 1.4 µM.
With `Nc1ncnc2c1ncn2[C@@H]1C(F)=C(CF)[C@@H](O)[C@H]1O`, the 50% inhibitory concentration (IC50) in experiment [1], in experiment [2] and in experiment [3] was > 100 µM throughout.
On to `NCC1=C(F)[C@@H](n2cnc3c(N)ncnc32)[C@H](O)[C@@H]1O`, for which the results for the IC50 in experiment [1], in experiment [2] and in experiment [3] were 12.7 µM, 42.8 µM and 39.2 µM, respectively.
Regarding `[N-]=[N+]=NCC1=C(F)[C@@H](n2cnc3c(N)ncnc32)[C@H](O)[C@@H]1O`, the half-inhibitory concentration (IC50) in experiment [1] is > 100 µM; in experiment [2], 53 µM; in experiment [3] it was 35.9 µM.
